Assay results: paper PMC7571425 (Antiviral Research, 2020)
Like-named read-outs stand apart in the source and are kept apart here.

Key:
Cell viability assay [1] = assay type: cell-based; settings: human
Procedure, shortened: (§1)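 Cardiomyocytes were differentiated from H9 hESCs or CMC-hiPSC-011 hiPSCs (CHIR99021, then Wnt inhibitor C59; lactate selection days 10–15). They were exposed to graded drug concentrations (DMSO stocks) for 24 h or 48 h. Viability was read by MTS, absorbance 490 nm. CC50 came from four-parameter nonlinear regression. Mean ± SD of at least two independent experiments in triplicate.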

SARS-CoV-2 [2] = assay type: cell-based; settings: for reduction in SARS-CoV-2 titers: 33 μM
SARS-CoV-2 [3] = experiment: Image-based; assay type: cell-based, SARS-CoV-2 (hCoV/Korea/KCDC-03/2020); settings: Severe acute respiratory syndrome coronavirus 2, 48 h, MOI 2.5, 48 h post-infection
[4] = Cytotoxicity in mock-infected Vero E6 cells; assay type: cell-based; settings: African green monkey
hPSC-CMs = experiment: Electrophysiological characterization of hPSC-CMs; assay type: cell-based, human; settings: for repolarization: dofetilide 10 nM, E4031 30 nM
SARS-CoV-2 [5] = experiment: CPE-based antiviral assay in Vero E6 cells; assay type: cell-based, SARS-CoV-2 (hCoV/Korea/KCDC-03/2020)
Cell viability assay [6] = assay type: cell-based; settings: human; remark: listed apart in the source
Procedure, shortened: as §1

hERG currents = hERG currents (Homo sapiens, UniProt Q12809); experiment: cell-based
SARS-CoV-2 [7] = experiment: RT-qPCR of intracellular SARS-CoV-2 RNA in hPSC-CMs; assay type: cell-based; settings: 0.3 μM and 1 μM
[8] = hESC-CMs (human embryonic stem cell-derived cardiomyocytes)

Chain of hERG currents (Q12809 whole entry): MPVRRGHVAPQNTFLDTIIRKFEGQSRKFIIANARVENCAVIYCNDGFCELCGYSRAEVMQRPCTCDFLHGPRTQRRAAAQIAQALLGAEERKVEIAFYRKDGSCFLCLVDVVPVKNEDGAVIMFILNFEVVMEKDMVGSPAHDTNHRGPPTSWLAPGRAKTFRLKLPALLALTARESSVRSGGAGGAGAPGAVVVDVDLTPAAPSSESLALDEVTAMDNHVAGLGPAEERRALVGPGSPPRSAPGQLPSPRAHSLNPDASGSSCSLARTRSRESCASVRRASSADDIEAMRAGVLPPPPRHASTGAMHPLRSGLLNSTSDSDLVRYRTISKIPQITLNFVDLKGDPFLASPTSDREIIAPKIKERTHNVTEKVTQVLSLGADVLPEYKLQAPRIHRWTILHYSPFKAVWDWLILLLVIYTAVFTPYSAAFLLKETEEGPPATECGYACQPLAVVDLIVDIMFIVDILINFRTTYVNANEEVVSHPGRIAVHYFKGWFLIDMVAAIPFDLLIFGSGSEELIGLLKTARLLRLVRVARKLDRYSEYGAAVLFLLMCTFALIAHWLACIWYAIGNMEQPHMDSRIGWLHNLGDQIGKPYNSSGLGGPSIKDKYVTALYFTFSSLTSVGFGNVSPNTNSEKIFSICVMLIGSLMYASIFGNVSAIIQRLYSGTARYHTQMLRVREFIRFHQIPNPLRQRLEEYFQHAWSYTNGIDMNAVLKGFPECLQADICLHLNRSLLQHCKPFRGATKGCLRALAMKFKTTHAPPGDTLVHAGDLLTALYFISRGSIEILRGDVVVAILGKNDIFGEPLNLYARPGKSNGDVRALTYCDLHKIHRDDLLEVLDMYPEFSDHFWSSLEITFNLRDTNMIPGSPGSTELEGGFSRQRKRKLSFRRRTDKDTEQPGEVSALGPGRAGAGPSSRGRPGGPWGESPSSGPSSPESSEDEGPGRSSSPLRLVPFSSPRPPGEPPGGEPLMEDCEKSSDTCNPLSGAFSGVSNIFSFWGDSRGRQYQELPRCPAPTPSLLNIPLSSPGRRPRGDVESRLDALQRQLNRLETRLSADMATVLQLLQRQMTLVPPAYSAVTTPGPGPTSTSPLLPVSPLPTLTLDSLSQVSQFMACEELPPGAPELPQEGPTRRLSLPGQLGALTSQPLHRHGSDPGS

CCN(CC)CCCC(C)Nc1ccnc2cc(Cl)ccc12 (centres unmarked) [Chloroquine]
CC50 at 48 h (Cell viability assay [1]; [8]): 84.9 µM
infectious viral particle production (SARS-CoV-2 [2]; hESC-CMs and hiPSC-CMs, highest tested concentration): complete suppression
reduction in SARS-CoV-2 titers (SARS-CoV-2 [2]; hESC-CMs): 2.3 log10 PFU/ml
effect on viral titers (SARS-CoV-2 [2]; hPSC-CMs, 11 μM): did not affect
reduction in SARS-CoV-2 titers (SARS-CoV-2 [2]; hiPSC-CMs): 0.3 log10 PFU/ml
Na+ peak amplitude and T-wave (hiPSC-CMs; 30 min exposure): pronounced reduction of Na^+ peak amplitude and T-wave flattening
field potential duration (FPD) (hiPSC-CMs; 30 min exposure): increased the field potential duration (FPD) of hiPSC-CMs in a dose-dependent manner
EC50 (SARS-CoV-2 [3]; hESC-CMs): 27.9 µM
EC90 (SARS-CoV-2 [3]; hESC-CMs): > 84.9 µM
EC50 (SARS-CoV-2 [3]; hiPSC-CMs): 12.1 µM
EC90 (SARS-CoV-2 [3]; hiPSC-CMs): 24.1 µM
CC50 at 72 h [4]: > 100 µM

Cc1cccc(CCN2CCC(C(=O)c3ccc(NS(C)(=O)=O)cc3)CC2)n1 [E4031]
repolarization (hPSC-CMs): significantly delayed

NC(=O)c1nc(F)c[nH]c1=O [Favipiravir (T-705), favipiravir]
in vitro antiviral activity against SARS-CoV-2 (SARS-CoV-2 [5]): no apparent in vitro antiviral activity

CCN(CCO)CCCC(C)Nc1ccnc2cc(Cl)ccc12 (centres unmarked) [Hydroxychloroquine, hydroxychloroquine]
CC50 at 72 h [4]: 76.1 µM

CCC(CC)COC(=O)[C@H](C)N[P@](=O)(OC[C@H]1O[C@@](C#N)(c2ccc3c(N)ncnn23)[C@H](O)[C@@H]1O)Oc1ccccc1 [Remdesivir]
CC50 at 24 h (Cell viability assay [1]; [8]): 17.7 µM
CC50 at 48 h (Cell viability assay [1]; [8]): 10.2 µM
CC50 (Cell viability assay [1]; hPSC-CMs (hESC-CMs and hiPSC-CMs)): 10.2 to 39.4 µM
viral particle production (SARS-CoV-2 [2]; hESC-CMs and hiPSC-CMs, 0.3 μM and 1 μM remdesivir): Complete suppression
reduction of viral titer (SARS-CoV-2 [2]; hPSC-CMs, 0.1 μM): minimal reduction
concentration that reduced Na+ peak amplitudes and spontaneous beating rates, followed by complete cessation of spontaneous beating (hiPSC-CMs; 30 min exposure): ≥ 30 µM
field potential duration (FPD) (hiPSC-CMs; 30 min exposure): dose-dependent prolongations of FPD
Early afterdepolarizations (EADs) and delayed afterdepolarizations (DADs) (hiPSC-CMs; data not shown): not detected
CC50 at 24 h (Cell viability assay [6]): 39.4 µM
CC50 at 48 h (Cell viability assay [6]): 15.6 µM
selectivity index (SI) (SARS-CoV-2 [5]; CC50/EC50): > 50
IC50 (hERG currents): > 100 µM
EC50 (SARS-CoV-2 [3]; hESC-CMs): 0.6 µM
EC90 (SARS-CoV-2 [3]; hESC-CMs): 1.3 µM
EC50 (SARS-CoV-2 [3]; hiPSC-CMs): 0.2 µM
EC90 (SARS-CoV-2 [3]; hiPSC-CMs): 0.33 µM
intracellular viral mRNA synthesis (SARS-CoV-2 [7]): complete inhibition
CC50 at 72 h [4]: > 100 µM

CN(CCOc1ccc(NS(C)(=O)=O)cc1)CCc1ccc(NS(C)(=O)=O)cc1 [dofetilide]
repolarization (hPSC-CMs): significantly delayed

CC(C)NCC(O)c1ccc(O)c(O)c1 (centres unmarked) [isoprenaline]
rate of AP (hPSC-CMs; 100 nM): substantially increased
